Twelve molecules from ChEMBL document CHEMBL1143577, “Syntheses and biological activities of rebeccamycin analogues with uncommon sugars” (J Med Chem, 2005) can be followed below.

One assay deals with SW-620. Description: Inhibitory concentration against SW620 colorectal carcinoma cell line in MTS assay. Format: functional, cell-based, Homo sapiens. Summed up:
(§1)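 Cells grown in RPMI 1640 with 10% FBS, 1% nonessential amino acids, penicillin-streptomycin, 37 °C, 5% CO2. Exponentially growing cells were then exposed to a range of compound concentrations for 72 h. MTS (2 mg/mL) plus PMS (25 µM) was added for 3 h, and absorbance was read at 490 nm. IC50 came from dose-response curves of % growth versus untreated control.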

A further assay concerns K562. Description: Inhibitory concentration against […] leukemia cell line in MTS assay. Format: functional, cell-based. The following applies: Homo sapiens. Summed up:
as §1

pIC50: −log10 of the molar value.

One may read the pIC50 as the negative decadic logarithm of the IC50, by convention in mol/L. High values mean a small IC50, low ones a large IC50.

`O=C1c2c(c3c4ccccc4n(C4OC(CO)C(O)C(O)C4O)c3c3[nH]c4ccccc4c23)C(=O)N1CCCn1ccnc1` (stereo not drawn): the pIC50 in the assay on SW-620 (Homo sapiens, SW-620) was 5.70; with K562, 5.40.
For `CC1OC(n2c3ccccc3c3c4c(c5c6ccccc6[nH]c5c32)C(=O)N(C)C4=O)CC(O)C1O` (stereo in doubt; 5), in that order: 4.62 and 4.59.
The matching figures for `CO[C@H]1[C@H](O)[C@@H](O)[C@H](n2c3c(Cl)cccc3c3c4c(c5c6cccc(Cl)c6[nH]c5c32)C(=O)NC4=O)O[C@@H]1CO` [REBECCAMYCIN]: 5.40 and 5.22.
For `CC1OC(n2c3ccccc3c3c4c(c5c6ccccc6[nH]c5c32)C(=O)OC4=O)CC(NCc2ccccc2)C1O` (stereo not drawn), in that order: 4.12 and 4.28.
As for `CN1C(=O)c2c(c3c4ccccc4[nH]c3c3[nH]c4ccccc4c23)C1=O`, the pIC50 is below 4.00 in the assay with SW-620 (Homo sapiens, SW-620) and 4.40 in the assay on K562.
For `O=C1c2c(c3c4ccccc4n(C4OC(COCc5ccccc5)C(OCc5ccccc5)C(OCc5ccccc5)C4OCc4ccccc4)c3c3[nH]c4ccccc4c23)C(=O)N1CCCn1ccnc1` (stereo not drawn), in that order: below 4.30 and below 4.30.
As to `CC1OC(n2c3ccccc3c3c4c(c5c6ccccc6[nH]c5c32)C(=O)N(C)C4=O)CC(O)C1O` (stereo in doubt; 6), the pIC50 in the assay on SW-620 (sw-620) is 4.47.
For the molecule `CC1OC(n2c3ccccc3c3c4c(c5c6ccccc6[nH]c5c32)C(=O)N(C)C4=O)CC(NCc2ccccc2)C1O` (stereo not drawn), the pIC50 in the assay on SW-620 (Homo sapiens, SW-620) is below 4.00; in the assay with K562 it was 4.47.
The matching figures for `CN1C(=O)c2c(c3c4ccccc4n(C4CC(O)C(O)C(CO)O4)c3c3[nH]c4ccccc4c23)C1=O` (stereo not drawn): 4.89 and 4.92.
For `CC1OC(n2c3ccccc3c3c4c(c5c6ccccc6[nH]c5c32)C(=O)N(N)C4=O)CC(O)C1O` (stereo not drawn), in that order: below 4.00 and below 4.00.
For `CN1C(=O)c2c(c3c4ccccc4n(C4OC(CO)C(O)C(O)C4O)c3c3[nH]c4ccccc4c23)C1=O` (stereo not drawn), in that order: 5.30 and 5.52.
Take `CC1OC(n2c3ccccc3c3c4c(c5c6ccccc6[nH]c5c32)C(=O)OC4=O)CC(N)C1O` (stereo not drawn): the pIC50 in the assay on SW-620 (Homo sapiens, SW-620) was below 4.00; with K562 it was 4.26.
